Assay type in all cases: functional
For experiment [1], the system named is Escherichia coli DH5[alpha]. As to the kind of experiment: Agonist activity at Escherichia coli DH5alpha (pJN105L + pSC11) LasR assessed as activation of quorum sensing at 10 uM relative to N-(3-oxo)-dodecanoyl HL.
The subject of experiment [2] is Escherichia coli DH5[alpha]. As to the kind of experiment: Antagonist activity at Escherichia coli DH5alpha (pJN105L + pSC11) LasR assessed as inhibition of N-(3-oxo)-dodecanoyl HL-induced quorum sensing activation at 10 uM relative to untreated control.
For experiment [3], the target named is T1, Transcriptional activator protein LasR (Pseudomonas aeruginosa (strain ATCC 15692 / PAO1 / 1C / PRS 101 / LMG12228)) (UniProt P25084).
T1 sequence (whole entry): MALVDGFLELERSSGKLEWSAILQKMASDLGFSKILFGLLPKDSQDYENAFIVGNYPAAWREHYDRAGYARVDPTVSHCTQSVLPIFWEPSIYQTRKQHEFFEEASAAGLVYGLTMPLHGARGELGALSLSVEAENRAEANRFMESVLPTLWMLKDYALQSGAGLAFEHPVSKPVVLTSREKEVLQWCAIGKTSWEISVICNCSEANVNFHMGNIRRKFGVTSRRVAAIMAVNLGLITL
As to the kind of experiment: Antagonist activity at Pseudomonas aeruginosa PAO1 MW1 (pUM15) LasR assessed as inhibition of N-(3-oxo)-dodecanoyl HL-induced quorum sensing activation at 10 uM relative to untreated control. An outline of the steps: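 P. aeruginosa PAO1 MW1 colony grown overnight at 30 °C in LB with MOPS at pH 7 plus carbenicillin (300 µg/mL). Diluted 1:10 and shaken at 37 °C to OD 0.25–0.30. OdDHL added to the subculture at 1 μM final, then plated with test compound. Plates shaken at 37 °C for 8 h, then optical density and fluorescence read.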

Experiment [4] deals with T1, Transcriptional activator protein LasR (Pseudomonas aeruginosa (strain ATCC 15692 / PAO1 / 1C / PRS 101 / LMG12228)). As to the kind of experiment: Agonist activity at Pseudomonas aeruginosa PAO1 MW1 (pUM15) LasR assessed as activation of quorum sensing at 10 uM relative to N-(3-oxo)-dodecanoyl HL. An outline of the steps: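 P. aeruginosa PAO1 MW1 grown overnight at 30 °C in LB/MOPS pH 7 with carbenicillin (300 µg/mL). Subcultured 1:10 at 37 °C to OD 0.25–0.30 and plated with compound only, no native ligand. Incubated with shaking at 37 °C for 8 h. OD and fluorescence then read.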

Experiment [5] concerns the target T2, Transcriptional activator protein LuxR (Aliivibrio fischeri) (UniProt P12746).
T2 sequence (whole entry): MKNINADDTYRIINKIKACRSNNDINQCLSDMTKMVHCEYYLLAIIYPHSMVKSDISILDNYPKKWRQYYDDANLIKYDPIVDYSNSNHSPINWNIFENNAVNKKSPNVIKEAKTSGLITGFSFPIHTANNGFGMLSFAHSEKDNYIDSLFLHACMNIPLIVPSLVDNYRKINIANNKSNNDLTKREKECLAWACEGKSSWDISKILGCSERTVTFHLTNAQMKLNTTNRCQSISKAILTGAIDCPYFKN
As to the kind of experiment: Antagonist activity at Vibrio fischeri ESI 114 (delta-LuxI) LuxR assessed as inhibition of OHHL-induced quorum sensing activation at 10 uM relative to untreated control. An outline of the steps:
(§1)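 LuxR reporter in V. fischeri ESI 114 (Δ-LuxI), compounds screened at 10 μM in triplicate. For inhibition, cells challenged with 2 μM OHHL. Agonism normalized to native ligand at 100 μM. Negative controls with no ligand subtracted as background.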

Experiment [6] has as its target T2, Transcriptional activator protein LuxR (Aliivibrio fischeri). As to the kind of experiment: Agonist activity at Vibrio fischeri ESI 114 (delta-LuxI) LuxR assessed as activation of quorum sensing at 10 uM relative to OHHL. An outline of the steps:
as §1

For experiment [7], the target named is T3, Transcriptional activator protein TraR (Agrobacterium tumefaciens) (UniProt P33905).
T3 sequence (whole entry): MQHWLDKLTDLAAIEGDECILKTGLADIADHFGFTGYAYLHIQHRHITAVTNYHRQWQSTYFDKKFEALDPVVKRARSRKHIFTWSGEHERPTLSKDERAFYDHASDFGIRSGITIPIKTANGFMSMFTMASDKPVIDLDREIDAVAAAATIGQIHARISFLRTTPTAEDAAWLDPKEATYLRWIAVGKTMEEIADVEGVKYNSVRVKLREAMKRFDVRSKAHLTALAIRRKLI
As to the kind of experiment: Antagonist activity at Agrobacterium tumefaciens WCF (pCF372) TraR assessed as inhibition of OOHL-induced quorum sensing activation at 10 uM relative to untreated control.

Experiment [8] deals with T3, Transcriptional activator protein TraR (Agrobacterium tumefaciens). As to the kind of experiment: Agonist activity at Agrobacterium tumefaciens WCF (pCF372) TraR assessed as activation of quorum sensing at 10 uM relative to OOHL.

On to `CCCCCCCCCC(=O)CC(=O)N[C@@H](C)C(=O)OC`, for which the Activity in experiment [1] amounted to 2%; in experiment [4], 0%; in experiment [6], 4%; in experiment [8] it was 0%. In addition, the inhibition (commonly the change of the read-out against control, counted positive when it falls) in experiment [2] was -4%; in experiment [3], 23%; in experiment [5] it was 24%; in experiment [7], -4%.

As to `CCCCCCCCCC(=O)CC(=O)NCc1cccc([N+](=O)[O-])c1`, the Activity in experiment [1] is 0%; in experiment [4], 0%; in experiment [6], 2%; in experiment [8], 0%. Besides, the inhibition is 41% in experiment [2], 17% in experiment [3], 44% in experiment [5] and -6% in experiment [7].

With `CCCCCCCCCC(=O)CC(=O)NCc1ccco1`, the Activity is 0% in experiment [1], 0% in experiment [4], 4% in experiment [6] and -1% in experiment [8]. Also, the inhibition was 0% in experiment [2], 26% in experiment [3], -4% in experiment [5] and 1% in experiment [7].

Regarding `CCCCCCCCCC(=O)CC(=O)NCCc1ccccc1`, the Activity worked out at 0% in experiment [1], 0% in experiment [4], 1% in experiment [6] and 0% in experiment [8]. The inhibition is -4% in experiment [2], 5% in experiment [3], 7% in experiment [5] and -4% in experiment [7].

Values taken from ChEMBL document CHEMBL1811866, “Design, synthesis, and biological evaluation of abiotic, non-lactone modulators of LuxR-type quorum sensing” (Bioorg Med Chem, 2011).
